Assay results published in PubChem BioAssay AID624289 (Broad Institute, 2012).
“And” between values parts separate entries of the source, which are not always exact repeats. Equal values may be shown once. The source made the active and inactive calls.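 The calls were made as follows: active = compounds lowering cell ATP signal with a fitted AC50 no higher than twice the top tested dose; inconclusive = flat curve with 30 to 70% signal loss, or poor fit; inactive = the rest.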

What was measured:
[1] = system: SK-MEL-5 viability, ATP luminescence (CellTiter-Glo), 24 h; test: ATP-based cytotoxicity in parental melanoma cells – cell-based, CellTiter-Glo, dry powder samples, set 2, orthogonal assay for MITF inhibitor project, dose response (AID 624289)
Outline: (§1)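 Assay system: SK-MEL-5 human melanoma cells, parental line of primary-screen reporter. Timing: 24 h compound exposure at 37 °C, 5 min reagent, RT. Signal: CellTiter-Glo luminescence of cellular ATP after brief shaking. Doses: pinned compound dose series.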

[2] = as above; settings: SK-MEL-5 viability, ATP luminescence (CellTiter-Glo), 24 h; at 35 µM (top of the series)
Outline: as §1

## Cc1nc2ccccc2n1/N=C/c1ccc([N+](=O)[O-])s1
[1]
  AC50: 6.5 µM

## O=C(CNc1cccc2ccccc12)N/N=C/c1ccc([N+](=O)[O-])o1
[1]
  AC50: 19.8 µM

## O=C1C(NS(=O)(=O)c2ccc(Br)s2)=C(N2CCOCC2)C(=O)c2ccccc21
[1]
  AC50: 23.2 µM

## COC1=C(NS(=O)(=O)c2ccccc2)C(=O)c2ccccc2C1=O
[1]
  AC50: 7.28 µM

## O=C(NC1=C(c2ccc(OC(F)(F)F)cc2)C(=O)c2ccccc2C1=O)c1ccco1
[1]
  AC50: 23.1 µM

## COc1cccc(-c2cc(C(=O)NC3=C(Cl)C(=O)c4ccccc4C3=O)ccc2OC)c1
[1]
  AC50: 22.4 µM

## O=C1C(NS(=O)(=O)c2ccc(Br)cc2)=C(N2CCOCC2)C(=O)c2ccccc21
[1]
  AC50: 12.2 µM

## CN1CCN(C2=C(NS(=O)(=O)c3ccc(Br)cc3)C(=O)c3ccccc3C2=O)CC1
[1]
  AC50: > 70 µM (inactive)

## CN1CCN(C2=C(NS(=O)(=O)c3ccc(Br)s3)C(=O)c3ccccc3C2=O)CC1
[1]
  AC50: 13.9 µM

## CC(=O)N(C)C1=C(N2CCN(C)CC2)C(=O)c2ccccc2C1=O
[1]
  AC50: 3.16 µM

## COc1ccc(S(=O)(=O)N(C(C)=O)c2ccc(OC(C)=O)c3ccccc23)cc1[N+](=O)[O-]
[1]
  AC50: 19.9 µM

## COc1ccc(C2=C(NC(=O)c3cccc(OC)c3)C(=O)c3ccccc3C2=O)cc1
[1]
  AC50: 24.4 µM

## O=C1C(NS(=O)(=O)c2ccc(Br)cc2)=C(N2CCSCC2)C(=O)c2ccccc21
[1]
  AC50: 32.5 µM

## COc1ccc(C2=C(NC(=O)c3ccccc3OC)C(=O)c3ccccc3C2=O)cc1
[1]
  AC50: > 70 µM (inactive)

## CN1CCN(C2=C(NS(=O)(=O)c3ccccc3)C(=O)c3ccccc3C2=O)CC1
[1]
  AC50: 11.1 µM

## O=C1C(NS(=O)(=O)c2ccc(Br)s2)=C(N2CCSCC2)C(=O)c2ccccc21
[1]
  AC50: 29.1 µM

## O=C1C=C(Nc2ccccc2)C(=O)c2ccccc21
[1]
  AC50: 1.46 µM

## CCN1CCN(C2=C(NC(=O)c3ccccc3)C(=O)c3ccccc3C2=O)CC1
[1]
  AC50: 5.2 µM

## C=CCNC1=C(NCCCN(CC)CC)C(=O)c2ccccc2C1=O
[1]
  AC50: 11.5 µM

## CCN(CC)CCCCNC1=C(Nc2ccccc2)C(=O)c2ccccc2C1=O
[1]
  AC50: 33.2 µM

## CN1CCN(C2=C(NC(=O)c3ccc(Br)cc3)C(=O)c3ccccc3C2=O)CC1
[1]
  AC50: 3.05 µM

## COc1ccc(C2=C(NC(=O)c3ccc4ccccc4c3)C(=O)c3ccccc3C2=O)cc1
[1]
  AC50: > 70 µM (inactive)

## O=C1C(NS(=O)(=O)c2ccc(Br)cc2)=C(N2CCCCC2)C(=O)c2ccccc21
[1]
  AC50: 32.6 µM

## NC1=C(NC(=O)c2ccccc2)C(=O)c2ccccc2C1=O
[1]
  AC50: 10.1 µM

## O=C1C(Nc2ccccc2)=C(N2CCCCC2)C(=O)c2ccccc21
[1]
  AC50: 8.69 µM

## CN1CCN(C2=C(NC(=O)c3ccccc3)C(=O)c3ccccc3C2=O)CC1
[1]
  AC50: 5.15 µM

## COc1cccc(C2=C(NC(=O)c3ccccc3)C(=O)c3ccccc3C2=O)c1
[1]
  AC50: 19.1 µM

## C=CCNC1=C(NCCCN2CCOCC2)C(=O)c2ccccc2C1=O
[1]
  AC50: 33.1 µM

## O=C1C(NS(=O)(=O)c2ccc(Br)cc2)=C(N2CCN(c3ccccc3)CC2)C(=O)c2ccccc21
[1]
  AC50: 25.2 µM

## CCN1CCN(C2=C(NS(=O)(=O)c3cccs3)C(=O)c3ccccc3C2=O)CC1
[1]
  AC50: 19.2 µM

## O=C(NC1=C(N2CCOCC2)C(=O)c2ccccc2C1=O)c1ccccc1
[1]
  AC50: 18.2 µM

## O=C(NC1=C(c2ccccc2)C(=O)c2ccccc2C1=O)c1ccco1
[1]
  AC50: 20.4 µM

## O=C(NC1=C(c2ccccc2)C(=O)c2ccccc2C1=O)c1ccc(Br)cc1
[1]
  AC50: 28.9 µM

## C=CCNC1=C(NCCN(CC)CC)C(=O)c2ccccc2C1=O
[1]
  AC50: 9.17 µM

## CC(=O)NC1=C(c2ccccc2)C(=O)c2ccccc2C1=O
[1]
  AC50: 15.2 µM

## Cc1ccc(C(=O)NC2=C(c3ccccc3)C(=O)c3ccccc3C2=O)o1
[1]
  AC50: 19.3 µM

## O=C1C(NS(=O)(=O)c2ccccc2)=C(N2CCOCC2)C(=O)c2ccccc21
[1]
  AC50: 19.4 µM

## CCN1CCN(C2=C(NS(=O)(=O)c3ccc(Br)cc3)C(=O)c3ccccc3C2=O)CC1
[1]
  AC50: 25.4 µM

## O=C(NC1=C(N2CCSCC2)C(=O)c2ccccc2C1=O)c1ccc(Br)cc1
[1]
  AC50: 28.1 µM

## C[C@@H](NC1=C(Nc2ccccc2)C(=O)c2ccccc2C1=O)c1ccccc1
[1]
  AC50: > 70 µM (inactive)

## Cc1ccc(C(=O)NC2=C(c3ccc(OC(F)(F)F)cc3)C(=O)c3ccccc3C2=O)o1
[1]
  AC50: 29.5 µM

## COc1ccc(C2=C(NC(=O)c3ccc(OC)cc3-c3cccc(OC)c3)C(=O)c3ccccc3C2=O)cc1
[1]
  AC50: > 70 µM (inactive)

## O=C1C(Nc2ccccc2)=C(N2CCN(c3ccccc3)CC2)C(=O)c2ccccc21
[1]
  AC50: > 70 µM (inactive)

## CC(=O)NC1=C(c2ccc(Cl)cc2)C(=O)c2ccccc2C1=O
[1]
  AC50: 15.8 µM

## COc1ccc(C(=O)NC2=C(c3ccccc3)C(=O)c3ccccc3C2=O)cc1
[1]
  AC50: 21.5 µM

## O=C(NC1=C(Cl)C(=O)c2ccccc2C1=O)c1ccccc1
[1]
  AC50: 4.73 µM

## CC(=O)N(C)C1=C(N2CCOCC2)C(=O)c2ccccc2C1=O
[1]
  AC50: 5.55 µM

## O=C(NC1=C(c2ccc(OC(F)(F)F)cc2)C(=O)c2ccccc2C1=O)c1ccccc1
[1]
  AC50: 24.3 µM

## O=C(NC1=C(c2ccc(Oc3ccccc3)cc2)C(=O)c2ccccc2C1=O)c1ccccc1
[1]
  AC50: > 70 µM (inactive)

## O=C(NC1=C(N2CCN(c3ccccc3)CC2)C(=O)c2ccccc2C1=O)c1ccccc1
[1]
  AC50: > 70 µM (inactive)

## CCN(CC)CCCNC1=C(N(C)C(C)=O)C(=O)c2ccccc2C1=O
[1]
  AC50: 3.19 µM

## CCN1CCN(C2=C(N(C)C(C)=O)C(=O)c3ccccc3C2=O)CC1
[1]
  AC50: 3.29 µM

## COc1ccc(C2=C(NC(=O)c3ccc(Cl)cc3)C(=O)c3ccccc3C2=O)cc1
[1]
  AC50: 25.2 µM

## C=CCNC1=C(N2CCN(CC)CC2)C(=O)c2ccccc2C1=O
[1]
  AC50: 20.1 µM

## C=CCNC1=C(N(C)C(C)=O)C(=O)c2ccccc2C1=O
[1]
  AC50: 0.274 µM

## NC1=C(c2ccccc2)C(=O)c2ccccc2C1=O
[1]
  AC50: 28.5 µM

## COc1ccc(C2=C(NC(=O)c3cccc(Cl)c3)C(=O)c3ccccc3C2=O)cc1
[1]
  AC50: 23.1 µM

## C=C1C(=O)OC2C1CC/C(C)=C\CCC1(C)OC21 (centres undefined)
[1]
  AC50: > 70 µM (inactive)

## CCN1c2ccccc2NC2N=C(OC)C(c3ccccc3)C21 (centres undefined)
[1]
  AC50: 11.1 µM

## NC1=C(c2ccc(OC(F)(F)F)cc2)C(=O)c2ccccc2C1=O
[1]
  AC50: > 70 µM (inactive)

## CC(=O)NC1=C(c2ccc3c(c2)oc2ccccc23)C(=O)c2ccccc2C1=O
[1]
  AC50: 17.4 µM

## C=CCNC1=C(N2CCOCC2)C(=O)c2ccccc2C1=O
[1]
  AC50: 6.79 µM

## CCN1CCN(C2=C(Nc3ccccc3)C(=O)c3ccccc3C2=O)CC1
[1]
  AC50: 14.2 µM

## CC(=O)NC1=C(c2ccc(Oc3ccccc3)cc2)C(=O)c2ccccc2C1=O
[1]
  AC50: 14.2 µM

## NC1=CC(=O)c2ccccc2C1=O
[1]
  AC50: 7.35 µM

## COc1ccc(C2=C(NC(=O)c3ccccc3Cl)C(=O)c3ccccc3C2=O)cc1
[1]
  AC50: 17.1 µM

## O=C(NC1=C(N2CCOCC2)C(=O)c2ccccc2C1=O)c1ccc(Br)cc1
[1]
  AC50: 15.9 µM

## CC(=O)NC1=C(c2cccc(Cl)c2)C(=O)c2ccccc2C1=O
[1]
  AC50: 11.5 µM

## C=CCNC1=C(N2CCN(C)CC2)C(=O)c2ccccc2C1=O
[1]
  AC50: 20.1 µM

## C=CCNC1=C(N2CCCCC2)C(=O)c2ccccc2C1=O
[1]
  AC50: 2.66 µM

## CCN1CCN(C2=C(NS(=O)(=O)c3ccc(Br)s3)C(=O)c3ccccc3C2=O)CC1
[1]
  AC50: 26.1 µM

## C=CCNC1=C(Cl)C(=O)c2ccccc2C1=O
[1]
  AC50: 5.18 µM and 7.1 µM

## CCN(CC)CCNC1=C(Nc2ccccc2)C(=O)c2ccccc2C1=O
[1]
  AC50: 36.4 µM

## O=C1C(NS(=O)(=O)c2ccc(Br)cc2)=C(c2ccccc2)C(=O)c2ccccc21
[1]
  AC50: 30.9 µM

## CCN1CCN(C2=C(NC(=O)c3ccc(Br)cc3)C(=O)c3ccccc3C2=O)CC1
[1]
  AC50: 3.7 µM

## CCN(CC)CCCNC1=C(Nc2ccccc2)C(=O)c2ccccc2C1=O
[1]
  AC50: 21.1 µM

## O=C(NC1=C(c2ccccc2)C(=O)c2ccccc2C1=O)c1ccccc1
[1]
  AC50: 20.6 µM

## O=C1C(Nc2ccccc2)=C(N2CCOCC2)C(=O)c2ccccc21
[1]
  AC50: 29.3 µM and 24.5 µM

## CC(=O)N(C)C1=C(N2CCCCC2)C(=O)c2ccccc2C1=O
[1]
  AC50: 2.67 µM

## O=C(NC1=C(N2CCSCC2)C(=O)c2ccccc2C1=O)c1ccccc1
[1]
  AC50: 13.2 µM

## C=CCNC1=C(N2CCSCC2)C(=O)c2ccccc2C1=O
[1]
  AC50: 12.3 µM

## C=CCNC1=C(NS(=O)(=O)c2ccc(Br)cc2)C(=O)c2ccccc2C1=O
[1]
  AC50: 24.4 µM

## COc1ccc(C2=C(NC(C)=O)C(=O)c3ccccc3C2=O)cc1
[1]
  AC50: 11.7 µM

## C=CCNC1=C(NCC=C)C(=O)c2ccccc2C1=O
[2]
  activity change, negative = inhibition: -6.6% (inactive)

## C=CCNC1=C(NS(=O)(=O)c2cccs2)C(=O)c2ccccc2C1=O
[1]
  AC50: 24.4 µM

## O=C1C(NS(=O)(=O)c2cccs2)=C(N2CCOCC2)C(=O)c2ccccc21
[1]
  AC50: 21.1 µM

## CN1CCN(C2=C(Nc3ccccc3)C(=O)c3ccccc3C2=O)CC1
[1]
  AC50: 14.1 µM

## O=C1C(NS(=O)(=O)c2ccc(Br)s2)=C(N2CCCCC2)C(=O)c2ccccc21
[1]
  AC50: 28.9 µM

## COc1ccc(C(=O)NC2=C(c3ccc(OC)cc3)C(=O)c3ccccc3C2=O)cc1
[1]
  AC50: 15 µM
